Only a selection was taken, and hits are over-represented in it overall.
L major viab: Leishmania major promastigote growth inhibition, primary screen; Leishmania major promastigotes, resazurin fluorescence viability; inhibition, % at 10 µM; hit rate 9% among 200,000; in the data active means inhibition above about 50%;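 further: promastigotes grown with compound for 44 hours at 28 °C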
HSF-1 act: HSF-1 activators, primary screen, NIH3T3-HGL cells, MG132 stress, luminescence, single point | NIH3T3-HGL HSF-1 luciferase reporter, 8 h; 100% = twice DMSO control signal | activation, % at 9 µM | hit rate 1.7% among 300,000 | AID 504408, 2011;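 active means mean replicate activation of at least 50% with a set share of replicates each reaching 50%; inconclusive means only one of those two conditions met; inactive means mean below 50% and too few replicates reaching it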;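 further: 0% = median of the neutral control wells and 100% = twice that signal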
HSF1 inhib: HSF1 inhibitors in luciferase reporter cells, primary screen, cell-based, NIH3T3, luminescence; NIH3T3-HGL HSE-luciferase, MG132-induced, luminescence 8 h; hits give low values; activity change, negative = inhibition, % at 7.5 µM (by protocol); hit rate 0.77% among 300,000;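 active means more than half of replicate wells show activity change below -50%, luminescence cut by over half; inconclusive means some wells, but at most half, below -50%; inactive means no replicate well below -50%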;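 further: luciferase reports HSF-1 transcriptional activity via heat shock element; 0% = median of DMSO wells and -100% = zero luminescence signal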
Hsp70 activator: Hsp70 transcriptional activators, primary screen, cell-based, HeLa, Hsp70 promoter luciferase, luminescence, 10 µM | activation, % at 10 µM | HeLa Hsp70 promoter luciferase reporter; scaled: vehicle 0, proteasome-inhibitor control 100% | hit rate 0.04% among 200,000 | AID 1203, 2008;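 active means activation above the mean across all tested compounds plus 3 SD, cutoff set per campaign, cut at about 5.5% in these data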;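 further: 100% = MG132 at 30 µM as the positive control and 0% = DMSO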
T cruzi inh: inhibitors of intracellular T. cruzi growth, primary screen, luminescence, NIH3T3 host cells | T. cruzi beta-gal in NIH3T3, 90 h | inhibition, % (no concentration beside the values) | hit rate 1.4% among 300,000 | AID 1885, 2009;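 active means mean inhibition across valid replicates above about 55%, limit read from the data; inconclusive means mean below that limit but half or more replicates reach it; inactive means mean below it, under half of replicates reach it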;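 further: signal also drops with host cell toxicity which is not excluded here; 0% = plate median of DMSO wells and 100% = zero luminescence signal; higher percent means less beta-gal luminescence so fewer parasites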
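System – NIH/3T3 host cells with β-galactosidase reporter T. cruzi · Doses – single 50 nL compound addition per well in DMSO · Reagent – 5000 T. cruzi trypomastigotes/well · Medium – Low-serum DMEM with 2% FBS · Timing – ≥90 h infection period, 3 h prior cell attachment · Evaluation – parasite load inhibition, % · Technique – GalScreen luminescence, 60 min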
Starred values were filed as active, the others as inactive; u = inconclusive; x = no result given.

SMILES	L major viab	HSF-1 act	HSF1 inhib	Hsp70 activator	T cruzi inh
COc1ccc(C2C3=C(CC(C)(C)CC3=O)Oc3ncn(Cc4ccco4)c(=N)c32)cc1 (stereo not given)	1	16	9	0	34
Cc1ccc(S(=O)(=O)NC(C(=O)N2CCOCCOCCOCC2)C(C)C)cc1 (stereo not given)	x	-7	-3	x	-9
CCCOc1ccc(C(=O)C(CN2CCCC2)c2ccccc2)cc1 (stereo not given)	100*	48	44	-1	-2
COC(=O)c1sc2nc(-c3ccco3)ccc2c1N	12	56*	39	0	-3
CCN(CC(=O)Nc1c(F)cccc1F)C(=O)CCCNC(=O)c1ccc(Cl)cc1	x	6	-4	x	5
COc1ccc(C(=O)Nc2ccc3c(c2)C(=O)N(C)C3=O)cc1OC	x	13	0	x	3
OCC1(Cc2cccc(Cl)c2)CCCN(Cc2ccc3cc(F)ccc3n2)C1 (stereo not given)	55*	35	10	0	25
NC(=Nc1nc(-c2ccccn2)cc2ccccc12)c1ccccn1	x	57*	57*	x	x
Fc1ccc(CN2CCCN(Cc3nc(-c4ccc5c(c4)OCO5)no3)CC2)cc1	95*	8	1	0	67*
COc1ccc(CNC(=O)C(C)OC(=O)c2cccs2)cc1 (stereo not given)	x	-3	0	x	-4
COc1ccc(C(=O)Nc2cccc3cccnc23)cc1OC	22	68*	57	1	19
O=S(=O)(Nc1ccc2c(c1)nc1n2CCN(Cc2ccccc2)C1)c1ccc(F)cc1	100*	4	-1	0	18
COCC1CCCCN1Cc1cn[nH]c1-c1ccc(OC)cc1OC (stereo not given)	-6	8	-6	0	-1
CCOC(=O)C1=C(c2ccccc2)NC(=O)NC1c1cc(Br)c(O)c(OC)c1 (stereo not given)	1	79*	32	0	10
Cc1cccc(NC(=S)NC2CC3CCCC(C2)N3Cc2ccccc2)c1C (stereo not given)	87*	5	-1	0	-1
CCCNC(=O)NC(=O)COC(=O)c1ccc(S(=O)(=O)N(C)c2ccccc2OC)cc1	73*	2	-4	1	-13
COc1ccc(NC(=O)C(=O)N/N=C/c2cc(C)n(-c3cccc(Cl)c3Cl)c2C)c(OC)c1	1	8	-4	1	6
COc1ccc(C(=O)Nn2c(SCC(=O)NCc3ccco3)nc3ccccc3c2=O)cc1	-6	-76	-75*	0	-4
CN(C)CCCNC(=O)N1c2ccccc2Sc2ccccc21	x	0	-2	x	-10
O=C(COc1ccccc1-c1ccccc1)NNC(=O)NC1CCCCC1	2	u	18	0	-16
CC(=O)Nc1ccc(NC(=O)COC(=O)c2c(C)nn(-c3ccccc3)c2C)cc1	67*	-2	-12	0	6
COc1ccccc1-c1cc(C(F)(F)F)nc(S(=O)(=O)CCCC(=O)O)n1	0	40	31	0	-17
CCOC(=O)N1CCc2c(sc(NC(=O)c3ccc(S(=O)(=O)N4CCCC4)cc3)c2C#N)C1	57*	13	-1	0	-4
CCN(CC)CCC(=O)N1c2ccccc2Sc2ccc(NC(=O)OC)cc21	x	16	17	x	46
CC1c2ccccc2SC(CCCN(C)C)c2ccccc21 (stereo not given)	100*	0	0	0	55*
SMILES	L major viab	HSF-1 act	HSF1 inhib	Hsp70 activator	T cruzi inh
CC1CCN(Cc2c(O)ccc3c(=O)c(-c4nc5ccccc5s4)c(N)oc23)CC1	60*	-6	5	0	28
CCN(CC)c1ccc2cc(C(=O)NNC(=O)c3ccc(S(=O)(=O)N4CCCCC4)cc3)c(=O)oc2c1	92*	-8	-1	0	8
O=C(/C=C/c1cccc(Cl)c1)N1CCC(Cc2ccccc2)CC1	50*	25	26	0	3
COc1ccc(-c2nc3ccccn3c2/N=C/c2ccc(OC)c(OC)c2)cc1O	60*	-7	2	0	-6
O=C1CCN(S(=O)(=O)c2ccc(Cl)cc2)CCN1	x	-6	-1	x	2
Cc1sc(NC(=O)c2ccco2)nc1-c1ccccc1	27	90*	39	2	-8
O=C(NCc1ccc(Cl)cc1)N1CCN(S(=O)(=O)c2ccccc2)CC1	x	-13	2	x	-5
CCCCC(NC(=O)c1ccc(Cl)cc1)C(=O)O (stereo not given)	86*	4	-6	0	10
O=C(CN1CC(c2ccccc2)CC1=O)N/N=C/c1cc(Br)ccc1O (stereo not given)	98*	-5	1	0	2
C(=C\c1ccco1)/C1=NN(c2ccccc2)C(c2ccco2)C1 (stereo not given)	7	78*	53	0	-9
CCCCSc1cnn(-c2ccccc2)c(=O)c1SCCCC	79*	-2	-2	0	32
CCCN(CCC)S(=O)(=O)c1ccc(C(=O)N2CCCc3ccccc32)cc1	64*	8	-8	0	15
CCOc1cc2c(cc1OCC)C(c1ccc(OC)c(OC)c1)N(c1ccc(C(=O)O)cc1)C(=O)C2 (stereo not given)	-3	-11	0	0	-1
Cc1cc(C)c(OCCCCN2CCC(C)CC2)c(Br)c1	98*	-14	-13	0	30
CC(C)(C)OC(=O)COc1cc(O)c2c(=O)cc(-c3ccccc3)oc2c1	-4	-58	-47	0	15
O=C(NC1CCCc2ccccc21)C(Cc1ccccc1)NS(=O)(=O)c1cccs1 (stereo not given)	77*	9	-4	0	2
O=C(NNC(=O)c1ccc(Br)cc1)c1ccncc1	x	-6	-7	x	-24
NC(=O)C1(N2CCCCC2)CCN(c2nc(-c3ccc(Br)cc3)cs2)CC1	-3	20	8	0	60*
COc1ccccc1-c1noc(CCC(=O)NC2CCCCC2)n1	x	12	-2	x	8
O=C(O)CCn1c(SCCc2ccccc2)nc2ccccc21	x	15	-4	x	-17
Cc1cc([N+](=O)[O-])cc(C)c1OCC(=O)N/N=C/c1ccc(OC(=O)c2ccccc2Br)cc1	85*	24	14	-1	-8
COC(=O)c1ccc(Nc2cc(C)nc3ccccc23)cc1	x	8	-8	x	8
Fc1ccc(OCCOCCN2CCNCC2)cc1	x	-7	2	x	-7
CCC1CCCCN1S(=O)(=O)c1ccc(C(=O)Nc2nnc(C3CC3)o2)cc1 (stereo not given)	x	8	-8	x	19
O=c1[nH]c(N/N=C/c2cc3c(cc2[N+](=O)[O-])OCO3)nc2ccccc12	x	9	5	x	0
SMILES	L major viab	HSF-1 act	HSF1 inhib	Hsp70 activator	T cruzi inh
Brc1ccc(C=Nc2ccc3c(c2)OCCOCCOCCO3)s1	-1	20	10	0	-6
Cc1ccc(CNC(=O)[C@H](C)N2C(=O)N3CCc4c([nH]c5ccccc45)[C@@]3(C)C2=O)cc1	x	97*	64	x	3
COc1ccc(C2C(C#N)=C(N)OC3=C2C(=O)CCC3)cc1Cn1cc([N+](=O)[O-])cn1 (stereo not given)	2	-23	-10	0	-3
CC(C)(C)C1CCC(=NNc2ccc(S(N)(=O)=O)cc2[N+](=O)[O-])CC1 (stereo not given)	85*	5	5	0	12
CC(/C=C1\SC(=O)N(CCCC(=O)O)C1=O)=C\c1ccccc1	-8	-78	-73*	-1	3
N#C/C(=C\c1cn(CCOc2ccccc2)c2ccccc12)C(=O)NCC1CCCO1 (stereo not given)	23	26	18	0	-10
O=C(NCc1ccccc1)c1ccc(NC(=O)c2ccco2)cc1	x	21	6	x	11

Screening results from PubChem BioAssay.
